Test results taken from ChEMBL document CHEMBL4196064, “Identification of Pyrazolo[3,4-e][1,4]thiazepin based CYP51 inhibitors as potential Chagas disease therapeutic alternative: In vitro and in vivo evaluation, binding mode prediction and SAR exploration” (Eur J Med Chem, 2018).
Values after ≈ are worked out from the molar mass of the structure shown. Blank lines part the entries; values can stand above or below the compound they belong to. Active and inactive are the calls of the source. No cut-off for these calls is given here.

Legend:
Trypanosoma cruzi [1] = assay: Antitrypanosomal activity against bloodstream trypomastigote stage of Trypanosoma cruzi Y infected in Swiss Webster mouse assessed as reduction in parasitemia at 100 mg/kg, po administered daily on day 5 to 9 post infection relative to control; format: functional; parameters: scale not given: the % may be the effect or the level left
Procedure, shortened: (§1)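 Male Swiss Webster mice (18–20 g) infected i.p. with 10^4 Y strain bloodstream trypomastigotes. Treatment given days 5–9 post infection: test compound i.p. 5–20 mg/kg/day (0.1 mL, DMSO then 20% Trappsol) or Bz 100 mg/kg/day p.o. (3% Tween 80 in water). Controls infected, vehicle only. Parasitemia counted by Pizzi-Brener in 5 µL tail blood; mortality checked daily to 30 days post treatment.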

[2] = Cytotoxicity against Swiss Webster mouse cardiac cells assessed as reduction in cell viability after 24 hrs by prestoblue assay; format: cell-based, Cardiac Muscle Cell; conditions: read-out: LC50
Procedure, shortened: (§2)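 Primary cardiac cells from Swiss Webster mouse embryos, cultured at 37°C in DMEM with 5% FBS, CaCl2, glutamine and chick embryo extract. Uninfected cultures were exposed to increasing concentrations for 24 h. Viability was read with PrestoBlue (5 h incubation, absorbance at 570 nm) and checked by light microscopy for morphology.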

Trypanosoma cruzi [3] = assay: Antitrypanosomal activity against Trypanosoma cruzi Tulahuen trypomastigote forms infected in mouse L929 cells assessed as reduction in parasite load after 96 hrs by beta-galactosidase reporter gene assay; format: functional, organism-based; conditions: L929, 96 h
Procedure, shortened: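 L929 cells infected 2 h with tissue culture-derived Tulahuen β-galactosidase trypomastigotes (10:1 parasite/host cell), rinsed with saline, and left 48 h at 37℃. Increasing non-toxic concentrations applied for 96 h. Absorbance read at 570 nm, % growth inhibition versus untreated cells, EC50 derived; mean ± SD. DMSO not above 0.6 %.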

Trypanosoma cruzi [4] = assay: Antitrypanosomal activity against bloodstream trypomastigote stage of Trypanosoma cruzi Y measured after 24 hrs by light microscopic analysis; format: functional, organism-based
Procedure, shortened: (§3)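 Y strain bloodstream trypomastigotes from heart puncture of infected mice, at 5x10⁶/mL in RPMI 1640 with 5% FBS. Incubated at 37℃ with 0–50 µM for 2 or 24 h. […] Mean ± SD.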

[5] = Cytotoxicity against mouse L929 cells assessed as reduction in cell viability after 96 hrs by Alamarblue assay; format: cell-based; conditions: read-out: LC50
Procedure, shortened: (§4)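 L929 fibroblasts (4x10^3 cells/well) in RPMI 1640 with 10% FBS, incubated at 37°C with increasing concentrations for 96 h. Viability was read with AlamarBlue (6 h incubation, absorbance at 600 nm) and confirmed by light microscopy.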

[6] = Cytotoxicity against Swiss Webster mouse cardiac cells assessed as reduction in cell viability after 24 hrs by light microscopic analysis; format: cell-based, Cardiac Muscle Cell; conditions: read-out: LC50; procedure, shortened: as §2
[7] = Selectivity index, ratio of LC50 for Swiss Webster mouse cardiac cells by light microscopic analysis to EC50 for bloodstream trypomastigote stage of Trypanosoma cruzi Y measured after 24 hrs; format: toxicity; conditions: read-out: Selectivity Index
Procedure, shortened: (§5)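 The ratio is cardiac-cell LC50 (24 h) over the 24 h EC50 against Y-strain bloodstream trypomastigotes. Trypomastigotes (5x10^6/mL) were exposed to 0-50 µM at 37°C in RPMI with 5% FBS. Surviving parasites were counted in a Neubauer chamber, and the EC50 is the concentration halving the parasite number.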

[8] = Selectivity index, ratio of LC50 for Swiss Webster mouse cardiac cells by prestoblue assay to EC50 for bloodstream trypomastigote stage of Trypanosoma cruzi Y measured after 24 hrs; format: toxicity; conditions: read-out: Selectivity Index; procedure, shortened: as §5
[9] = Selectivity index, ratio of LC50 for mouse L929 cells by light microscopic analysis to EC50 for Trypanosoma cruzi Tulahuen trypomastigote forms; format: toxicity; conditions: read-out: Selectivity Index
[10] = Selectivity index, ratio of LC50 for mouse L929 cells by Alamarblue assay to EC50 for Trypanosoma cruzi Tulahuen trypomastigote forms; format: toxicity; conditions: read-out: Selectivity Index
Trypanosoma cruzi [11] = assay: Antitrypanosomal activity against bloodstream trypomastigote stage of Trypanosoma cruzi Y infected in Swiss Webster mouse assessed as mouse survival at 100 mg/kg, po administered daily on day 5 to 9 measured daily until 30 days post dose relative to control; format: functional
Procedure, shortened: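 Male Swiss Webster mice (18-20 g) were infected i.p. with 10^4 Y-strain bloodstream trypomastigotes. Benznidazole was given in sterile water with 3% Tween 80, 0.1 mL p.o. daily from 5 to 9 dpi. Mice were checked daily for mortality until 30 days post treatment, and the result was expressed as percentage cumulative mortality.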

[12] = Cytotoxicity against mouse L929 cells assessed as reduction in cell viability after 96 hrs by light microscopic analysis; format: cell-based; conditions: read-out: LC50; procedure, shortened: as §4
Trypanosoma cruzi [13] = assay: Antitrypanosomal activity against bloodstream trypomastigote stage of Trypanosoma cruzi Y infected in Swiss Webster mouse assessed as reduction in parasitemia at 100 mg/kg, po administered daily measured at day 8 post infection; format: functional, organism-based
Trypanosoma cruzi [14] = assay: Antitrypanosomal activity against Trypanosoma cruzi Tulahuen trypomastigote forms infected in mouse L929 cells assessed as reduction in infection level at 10 to 12 uM after 96 hrs by beta-galactosidase reporter gene assay relative to control; format: functional; parameters: scale not given: the % may be the effect or the level left
Procedure, shortened: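 L929 cells infected 2 h with tissue culture-derived β-galactosidase-expressing Tulahuen trypomastigotes at 10:1 parasite/host cell ratio, rinsed, and held 48 h at 37℃. Single fixed concentration (10-12 µM) then applied, 96 h. Absorbance read at 570 nm; growth inhibition expressed relative to untreated cells. DMSO not above 0.6 %.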

Trypanosoma cruzi [15] = assay: Antitrypanosomal activity against bloodstream trypomastigote stage of Trypanosoma cruzi Y measured after 2 hrs by light microscopic analysis; format: functional, organism-based; procedure, shortened: as §3
Trypanosoma cruzi [16] = assay: Antitrypanosomal activity against Trypanosoma cruzi Sylvio X10/7 intracellular amastigotes forms assessed as reduction in number of amastigotes per host cell measured every 24 hrs for 96 hrs by time-kill assay; format: functional, organism-based
[17] = molecular target: Sterol 14-alpha demethylase (Trypanosoma cruzi (strain CL Brener)) (UniProt Q7Z1V1); assay: Inhibition of recombinant Trypanosoma cruzi Tulahuen CYP51 expressed in Escherichia coli JM109 cell membranes assessed as residual activity at 0.01 uM by fluorescence based analysis (reference value: 95%)
[18] = molecular target: Sterol 14-alpha demethylase (Trypanosoma cruzi (strain CL Brener)) (UniProt Q7Z1V1); assay: Potency index, ratio of fluconazole IC50 to compound IC50 for recombinant Trypanosoma cruzi Tulahuen CYP51
[19] = molecular target: Sterol 14-alpha demethylase (Trypanosoma cruzi (strain CL Brener)) (UniProt Q7Z1V1); assay: Inhibition of recombinant Trypanosoma cruzi Tulahuen CYP51 expressed in Escherichia coli JM109 cell membranes assessed as residual activity at 0.1 uM by fluorescence based analysis (reference value: 95%)
[20] = molecular target: Sterol 14-alpha demethylase (Trypanosoma cruzi (strain CL Brener)) (UniProt Q7Z1V1); assay: Inhibition of recombinant Trypanosoma cruzi Tulahuen CYP51 expressed in Escherichia coli JM109 cell membranes assessed as residual activity at 0.033 uM by fluorescence based analysis (reference value: 95%)
[21] = molecular target: Sterol 14-alpha demethylase (Trypanosoma cruzi (strain CL Brener)) (UniProt Q7Z1V1); assay: Inhibition of recombinant Trypanosoma cruzi Tulahuen CYP51 expressed in Escherichia coli JM109 cell membranes assessed as residual activity at 10 uM by fluorescence based analysis (reference value: 95%)
Trypanosoma cruzi [22] = assay: Antitrypanosomal activity against bloodstream trypomastigote stage of Trypanosoma cruzi Y infected in Swiss Webster mouse assessed as increase in mouse survival at 5 to 20 mg/kg, ip administered daily on day 5 to 9 measured daily until 30 days post dose relative to control; format: functional, organism-based; procedure, shortened: as §1
Trypanosoma cruzi [23] = assay: Trypanocidal activity against Trypanosoma cruzi Sylvio X10/7 intracellular amastigotes forms assessed as inhibition of maximum parasite growth measured every 24 hrs for 96 hrs by time-kill assay relative to control; format: functional
Trypanosoma cruzi [24] = assay: Antitrypanosomal activity against bloodstream trypomastigote stage of Trypanosoma cruzi Y infected in Swiss Webster mouse assessed as reduction in parasitemia at 10 mg/kg, ip administered daily on day 5 to 9 post infection relative to control; format: functional; parameters: scale not given: the % may be the effect or the level left; procedure, shortened: as §1
[25] = molecular target: Sterol 14-alpha demethylase (Trypanosoma cruzi (strain CL Brener)) (UniProt Q7Z1V1); assay: Inhibition of recombinant Trypanosoma cruzi Tulahuen CYP51 expressed in Escherichia coli JM109 cell membranes assessed as residual activity at 1 uM by fluorescence based analysis (reference value: 95%)
[26] = Acute toxicity in ip dosed Swiss Webster mouse measured 48 hrs post dose; format: organism-based; conditions: in vivo
Procedure, shortened: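 Female Swiss Webster mice (20 to 23 g) injected intraperitoneally with increasing doses up to 200 mg/kg, n = 2 mice per assay, two assays. Animals inspected for toxic and subtoxic signs under OECD guidelines; NOAEL determined 48 h after injection. Vehicle: DMSO then Trappsol, in vivo vehicle not above 20 %.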

Trypanosoma cruzi [27] = assay: Antitrypanosomal activity against bloodstream trypomastigote stage of Trypanosoma cruzi Y infected in Swiss Webster mouse assessed as reduction in parasitemia at 5 mg/kg, ip administered daily on day 5 to 9 post infection relative to control; format: functional; parameters: scale not given: the % may be the effect or the level left; procedure, shortened: as §1
Trypanosoma cruzi [28] = assay: Antitrypanosomal activity against bloodstream trypomastigote stage of Trypanosoma cruzi Y infected in Swiss Webster mouse assessed as reduction in parasitemia at 20 mg/kg, ip administered daily on day 5 to 9 post infection relative to control; format: functional; parameters: scale not given: the % may be the effect or the level left; procedure, shortened: as §1
Trypanosoma cruzi [29] = assay: Trypanocidal activity against Trypanosoma cruzi Sylvio X10/7 intracellular amastigotes forms measured every 24 hrs for 96 hrs by time-kill assay; format: functional
[30] = molecular target: Sterol 14-alpha demethylase (Trypanosoma cruzi (strain CL Brener), UniProt Q7Z1V1); assay: Inhibition of recombinant Trypanosoma cruzi Tulahuen CYP51 expressed in Escherichia coli JM109 cell membranes assessed as […] by fluorescence based analysis
[31] = molecular target: Sterol 14-alpha demethylase (Trypanosoma cruzi (strain CL Brener)) (UniProt Q7Z1V1); assay: Inhibition of recombinant Trypanosoma cruzi Tulahuen CYP51 expressed in Escherichia coli JM109 cell membranes assessed as residual activity at 0.33 uM by fluorescence based analysis (reference value: 95%)
[32] = molecular target: Sterol 14-alpha demethylase (Trypanosoma cruzi (strain CL Brener)) (UniProt Q7Z1V1); assay: Inhibition of recombinant Trypanosoma cruzi Tulahuen CYP51 expressed in Escherichia coli JM109 cell membranes assessed as residual activity at 3.3 uM by fluorescence based analysis (reference value: 95%)

Chain of Sterol 14-alpha demethylase (Trypanosoma cruzi (strain CL Brener)) (Q7Z1V1 whole entry, looked up): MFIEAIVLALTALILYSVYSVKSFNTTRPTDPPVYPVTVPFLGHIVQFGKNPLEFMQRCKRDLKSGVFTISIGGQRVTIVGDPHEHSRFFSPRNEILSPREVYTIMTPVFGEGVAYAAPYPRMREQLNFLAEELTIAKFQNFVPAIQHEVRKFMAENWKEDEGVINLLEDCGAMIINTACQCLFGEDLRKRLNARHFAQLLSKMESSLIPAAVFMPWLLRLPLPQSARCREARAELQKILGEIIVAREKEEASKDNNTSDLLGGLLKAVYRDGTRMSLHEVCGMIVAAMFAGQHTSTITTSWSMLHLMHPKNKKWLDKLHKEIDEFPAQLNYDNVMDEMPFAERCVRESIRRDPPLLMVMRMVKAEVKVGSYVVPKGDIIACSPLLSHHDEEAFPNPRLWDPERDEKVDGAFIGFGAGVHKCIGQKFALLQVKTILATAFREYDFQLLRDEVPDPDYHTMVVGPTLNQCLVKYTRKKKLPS
Chain of Sterol 14-alpha demethylase (Q7Z1V1 whole entry): as the sequence (Q7Z1V1 whole entry, looked up) above

SMILES: O=C(Cn1ccnc1[N+](=O)[O-])NCc1ccccc1 [BENZNIDAZOLE]
Activity (Trypanosoma cruzi [1]): 100% | CC50 at 24 h [2]: > 200 µM | EC50 (Trypanosoma cruzi [3]): 2.63 to 3.79 µM | EC50 (Trypanosoma cruzi [4]): 6.02 to 16.9 µM | CC50 at 96 h [5]: > 200 µM | CC50 at 24 h [6]: > 200 µM | selectivity ratio at 24 h [7]: > 12 | selectivity ratio at 24 h [8]: > 12 | selectivity ratio [9]: > 53 | selectivity ratio [10]: > 53 | survival at 100 mg/kg (Trypanosoma cruzi [11]): 100% | CC50 at 96 h [12]: > 200 µM | Activity (Trypanosoma cruzi [13]): Active | Activity (Trypanosoma cruzi [14]): 89.3% | EC50 (Trypanosoma cruzi [15]): 10 to 50 µM

Activity [17]: 89.9% | Ratio IC50 [18]: 8 | EC50 (Trypanosoma cruzi [3]): 3.86 µM | EC50 (Trypanosoma cruzi [4]): 4 µM | Activity [19]: 49.5% | Activity [20]: 75.8% | Activity [21]: 0% | Activity [25]: 5.4% | IC50 [30]: 100 nM | Activity [31]: 0% | EC50 (Trypanosoma cruzi [15]): > 10 µM | Activity [32]: 1.2%
SMILES: Cc1n[nH]c2c1[C@@H](c1ccc(OCc3ccccc3Cl)cc1)S[C@@H](C)C(=O)N2
EC50 (Trypanosoma cruzi [16]): 400 nM | Activity (Trypanosoma cruzi [22]): inactive | Imax (Trypanosoma cruzi [23]): 94% | Activity (Trypanosoma cruzi [24]): 38% | NOAEL at 48 h [26]: > 50 mg/kg | Activity (Trypanosoma cruzi [27]): 30% | Activity (Trypanosoma cruzi [28]): 43% | MIC (Trypanosoma cruzi [29]): 17 µM (≈ 7.04 µg/mL)
